Reference: ChEMBL document CHEMBL1138815, “Synthesis, structure-activity relationships, and in vivo properties of 3,4-dihydro-1H-pyrido[2,3-b]pyrazin-2-ones as corticotropin-releasing factor-1 receptor antagonists” (J Med Chem, 2004)

Assays:
[1] = target: T1, Corticotropin-releasing factor receptor 1 (Rattus norvegicus, UniProt P35353); experiment: (§1) Inhibition of [125I]ovine-CRF binding to corticotropin releasing factor receptor 1
T1 sequence (P35353 whole entry): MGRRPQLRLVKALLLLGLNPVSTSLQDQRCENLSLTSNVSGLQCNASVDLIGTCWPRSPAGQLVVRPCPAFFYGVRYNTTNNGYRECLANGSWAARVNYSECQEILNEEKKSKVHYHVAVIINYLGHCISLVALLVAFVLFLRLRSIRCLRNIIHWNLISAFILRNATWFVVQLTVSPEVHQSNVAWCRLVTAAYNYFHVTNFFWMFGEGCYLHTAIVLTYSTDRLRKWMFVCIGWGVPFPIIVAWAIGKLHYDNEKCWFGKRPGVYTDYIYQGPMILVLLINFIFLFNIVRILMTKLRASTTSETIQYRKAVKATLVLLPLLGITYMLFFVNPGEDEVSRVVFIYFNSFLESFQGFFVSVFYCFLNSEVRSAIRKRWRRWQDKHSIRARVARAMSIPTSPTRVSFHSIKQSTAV
In short: (§2)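 CRF1 source is rat frontal cortex membranes (25 µg/well), washed by homogenization and 32000g spins. Incubated with 150 pM [125I]ovine-CRF for 2 h at 21 °C in 50 mM Hepes pH 7.0 with MgCl2, EGTA, protease inhibitors, Triton X-100, bacitracin and ovalbumin. Separated by filtration on PEI-treated GF/B filters and gamma counted. Nonspecific binding defined with 1 µM DMP696.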

[2] = target: T2, Corticotropin-releasing factor receptor 1 (Homo sapiens, UniProt P34998); experiment: as §1; in short: as §2
T2 sequence (P34998 whole entry): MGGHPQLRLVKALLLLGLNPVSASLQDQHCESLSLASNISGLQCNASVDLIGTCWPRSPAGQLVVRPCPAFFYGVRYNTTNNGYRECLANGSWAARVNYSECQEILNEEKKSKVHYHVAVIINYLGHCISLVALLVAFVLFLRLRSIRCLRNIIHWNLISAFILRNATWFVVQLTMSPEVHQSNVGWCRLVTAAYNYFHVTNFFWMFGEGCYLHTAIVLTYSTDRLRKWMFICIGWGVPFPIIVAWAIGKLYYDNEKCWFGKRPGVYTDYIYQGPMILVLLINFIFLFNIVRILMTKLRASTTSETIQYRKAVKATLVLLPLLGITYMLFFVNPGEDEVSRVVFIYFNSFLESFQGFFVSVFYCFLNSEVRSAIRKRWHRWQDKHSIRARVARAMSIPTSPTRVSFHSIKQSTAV

[3] = target: Cannabinoid receptor 1 (Homo sapiens) (UniProt P21554); experiment: Inhibition of Cannabinoid receptor 1 at 10 uM
Chain of Cannabinoid receptor 1 (Homo sapiens) (P21554 whole entry): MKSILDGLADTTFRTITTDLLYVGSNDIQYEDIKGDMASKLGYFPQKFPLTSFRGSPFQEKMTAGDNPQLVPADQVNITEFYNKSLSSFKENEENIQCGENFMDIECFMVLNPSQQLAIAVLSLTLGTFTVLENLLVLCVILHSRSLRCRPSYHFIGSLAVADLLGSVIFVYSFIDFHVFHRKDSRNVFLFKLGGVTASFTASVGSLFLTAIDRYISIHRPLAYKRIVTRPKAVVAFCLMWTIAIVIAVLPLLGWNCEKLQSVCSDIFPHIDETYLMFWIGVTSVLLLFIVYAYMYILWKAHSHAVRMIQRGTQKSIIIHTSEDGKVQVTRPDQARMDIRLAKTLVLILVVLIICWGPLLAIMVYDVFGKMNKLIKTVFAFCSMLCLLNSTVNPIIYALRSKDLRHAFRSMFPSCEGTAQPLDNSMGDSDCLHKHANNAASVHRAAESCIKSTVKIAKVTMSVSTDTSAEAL

[4] = Half life in Beagle dogs; format: ADME, Canis lupus familiaris; settings: dog, in vivo
In short: (§3)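 Beagle dogs dosed iv at 1.0 mg/kg (n = 2) in propylene glycol:water:N,N-dimethylacetamide 80:10:10, or po at 5.0 mg/kg (n = 2) in Labrafil:ethanol:Tween 80 85:10:5. Blood drawn by jugular venipuncture at 0–24 h (iv from 0.1 h, po from 0.5 h). Plasma stored at -20 °C, levels measured by LC/MS/MS.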

[5] = target: T3, Adenosine receptor A3 (Homo sapiens) (UniProt P0DMS8); experiment: Inhibition of Adenosine A3 receptor at 10 uM
T3 sequence (whole entry): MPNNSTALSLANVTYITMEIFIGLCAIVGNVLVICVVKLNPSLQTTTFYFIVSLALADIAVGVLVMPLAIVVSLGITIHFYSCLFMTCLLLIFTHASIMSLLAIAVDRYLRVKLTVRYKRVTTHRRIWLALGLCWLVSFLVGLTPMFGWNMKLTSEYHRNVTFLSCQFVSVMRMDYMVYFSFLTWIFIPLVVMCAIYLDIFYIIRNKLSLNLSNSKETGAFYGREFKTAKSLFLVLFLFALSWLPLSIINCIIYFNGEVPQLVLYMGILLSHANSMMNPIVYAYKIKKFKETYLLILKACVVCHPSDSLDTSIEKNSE

[6] = Mean free plasma concentration was determined in the defensive withdrawal model of rats after oral administration; Dose 10 mg/kg; format: ADME, organism-based; set-up: dose 10 mg/kg, route oral; settings: rat, in vivo
[7] = Mean total plasma concentration was determined in the defensive withdrawal model of rats after oral administration; Dose 3 mg/kg; format: ADME, organism-based; set-up: dose 3 mg/kg, route oral; settings: rat, in vivo, read-out: Mean total plasma concentration
[8] = Mean total plasma concentration was determined in the defensive withdrawal model of rats after oral administration; Dose 1 mg/kg; format: ADME, organism-based; set-up: dose 1 mg/kg, route oral; settings: rat, in vivo, read-out: Mean total plasma concentration
[9] = target: T4, Corticotropin-releasing factor receptor 1 (Rattus norvegicus) (UniProt P35353); experiment: Percent occupancy of corticotropin releasing factor receptor 1 in defensive withdrawal model in rats after oral administration; Dose 1 mg/kg; format: functional, organism-based; set-up: dose 1 mg/kg; settings: at 1 mg/kg
T4 sequence (whole entry): T1 sequence (P35353 whole entry)
In short: (§4)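 After oral dosing at 1, 3 or 10 mg/kg in the defensive withdrawal rats, CRF1 occupancy in parietal cortex measured by ex vivo autoradiography; n = 5.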

[10] = Mean free plasma concentration was determined in the defensive withdrawal model of rats after oral administration; Dose 3 mg/kg; format: ADME, organism-based; set-up: dose 3 mg/kg, route oral; settings: rat, in vivo
[11] = target: T4, Corticotropin-releasing factor receptor 1 (Rattus norvegicus); experiment: Percent occupancy of corticotropin releasing factor receptor 1 in defensive withdrawal model in rats after oral administration; Dose 10 mg/kg; format: organism-based; set-up: dose 10 mg/kg; settings: at 10 mg/kg; in short: as §4
Rattus norvegicus [12] = experiment: Percent decrease in exit latency was determined in the defensive withdrawal model of rats after oral administration; Dose 3 mg/kg; format: functional
In short: (§5)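 Male Sprague–Dawley rats (180–300 g) dosed po at 1, 3 or 10 mg/kg in 0.25% methocel suspension, 1 h before testing. Each rat placed in a darkened chamber inside a brightly lit open field; latency to emerge timed. Result expressed as % decrease versus vehicle, n = 8 per dose.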

Rattus norvegicus [13] = experiment: Percent decrease in exit latency was determined in the defensive withdrawal model of rats after oral administration; Dose 1 mg/kg; format: functional; in short: as §5
[14] = target: Vasopressin V1 receptor (Homo sapiens) (UniProt P37288+P47901); experiment: Inhibition of Vasopressin V1 receptor at 10 uM; format: protein assay
Chain of Vasopressin V1 receptor (Homo sapiens) (P37288 whole entry, looked up): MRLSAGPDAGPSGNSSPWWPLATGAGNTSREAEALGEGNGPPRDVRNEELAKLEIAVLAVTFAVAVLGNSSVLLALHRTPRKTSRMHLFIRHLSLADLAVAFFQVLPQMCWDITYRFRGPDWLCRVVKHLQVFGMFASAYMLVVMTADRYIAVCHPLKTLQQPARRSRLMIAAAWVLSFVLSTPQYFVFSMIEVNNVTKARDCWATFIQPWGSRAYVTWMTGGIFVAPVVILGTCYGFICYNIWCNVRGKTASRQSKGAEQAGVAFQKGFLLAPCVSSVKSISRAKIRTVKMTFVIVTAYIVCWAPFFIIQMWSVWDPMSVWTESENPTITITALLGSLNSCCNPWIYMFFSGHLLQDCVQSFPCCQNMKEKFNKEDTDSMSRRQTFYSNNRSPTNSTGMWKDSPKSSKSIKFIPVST
Chain of Vasopressin V1 receptor (Homo sapiens) (P47901 whole entry, looked up): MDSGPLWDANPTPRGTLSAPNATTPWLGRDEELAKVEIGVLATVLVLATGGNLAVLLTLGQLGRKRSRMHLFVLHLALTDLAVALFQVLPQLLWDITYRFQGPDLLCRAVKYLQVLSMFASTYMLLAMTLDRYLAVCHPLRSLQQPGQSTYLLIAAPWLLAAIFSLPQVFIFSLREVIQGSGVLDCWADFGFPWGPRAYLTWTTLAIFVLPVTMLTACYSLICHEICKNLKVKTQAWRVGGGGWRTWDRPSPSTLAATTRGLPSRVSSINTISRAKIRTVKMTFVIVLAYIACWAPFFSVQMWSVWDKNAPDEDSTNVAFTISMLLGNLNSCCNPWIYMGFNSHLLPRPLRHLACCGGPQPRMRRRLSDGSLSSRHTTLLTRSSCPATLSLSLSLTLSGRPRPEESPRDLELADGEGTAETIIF

[15] = target: Corticotropin releasing factor receptor (Rattus norvegicus, UniProt P47866+P35353); experiment: Inhibition of corticotropin releasing factor-induced ACTH release from rat pituitary cells; format: functional, cell-based; settings: pituitary gland cell
In short: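 Cultured rat pituitary cells stimulated with 0.3 nM CRF, with inhibition of ACTH release measured across a concentration range to give IC50; n = 3.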

[16] = target: T4, Corticotropin-releasing factor receptor 1 (Rattus norvegicus); experiment: Percent occupancy of corticotropin releasing factor receptor 1 in defensive withdrawal model in rats after oral administration; Dose 3 mg/kg; format: organism-based; set-up: dose 3 mg/kg; settings: at 3 mg/kg; in short: as §4
[17] = Mean total plasma concentration was determined in the defensive withdrawal model of rats after oral administration; Dose 10 mg/kg; format: ADME, organism-based; set-up: dose 10 mg/kg, route oral; settings: rat, in vivo, read-out: Mean total plasma concentration
[18] = Volume of distribution in Beagle dogs; format: ADME, organism-based, Canis lupus familiaris; settings: dog, in vivo; in short: as §3
Rattus norvegicus [19] = experiment: Percent decrease in exit latency was determined in the defensive withdrawal model of rats after oral administration; Dose 10 mg/kg; format: functional; in short: as §5
[20] = Bioavailability in Beagle dogs; format: ADME, organism-based, Canis lupus familiaris; settings: dog, in vivo, read-out: Bioavailabiility; in short: as §3
[21] = Clearance in Beagle dogs; format: ADME, organism-based, Canis lupus familiaris; settings: dog, in vivo; in short: as §3
[22] = Mean free plasma concentration was determined in the defensive withdrawal model of rats after oral administration; Dose 1 mg/kg; format: ADME, organism-based; set-up: dose 1 mg/kg, route oral; settings: rat, in vivo

CCCCN(CC)c1cc(C)nc2c1NC(=O)CN2c1cc(F)c(OC)cc1Cl
IC50 [1]: 0.5 nM

CCN(CC1CCCO1)c1cc(C)nc2c1NC(=O)CN2c1ccc(C(C)C)cc1Br (stereo unspecified)
IC50 [1]: 4.1 nM

CCCCN(CC)c1cc(C)nc2c1NC(=O)CN2c1ccc(C(C)C)cc1
IC50 [1]: 49 nM

CCCCN(CC)c1cc(C)nc2c1NC(=O)CN2c1ccc(OC)cc1Cl
IC50 [1]: 0.3 nM

CCCN(CCOC)c1cc(C)nc2c1NC(=O)CN2c1ccc(C(C)C)cc1Cl
IC50 [1]: 2.6 nM

CCC(CC)Nc1cc(C)nc2c1NC(=O)CN2c1ccc(Cl)cc1Cl
IC50 [1]: 198 nM

CCN(CCCS(C)(=O)=O)c1cc(C)nc2c1NC(=O)CN2c1ccc(C(C)C)cc1Br
IC50 [1]: 305 nM

CCCCN(CC)c1cc(C)nc2c1NC(=O)CN2c1c(Cl)cc(C#N)cc1Cl
IC50 [1]: 3.3 nM

Cc1cc(N2CCOCC2)c2c(n1)N(c1ccc(C(C)C)cc1Br)CC(=O)N2
IC50 [1]: 126 nM

CCCCN(CC)c1cc(C)nc2c1NC(=O)CN2c1ccccc1Br
IC50 [1]: 7.1 nM

CCCCN(CC)c1cc(C)nc2c1NC(=O)CN2c1ccc(OC)nc1C
IC50 [1]: 4.2 nM

CCCCN(CC)c1cc(C)nc2c1NC(=O)CN2c1ccc(Cl)cc1Cl
IC50 [1]: 0.49 nM

CCCCN(CC)c1cc(C)nc2c1NC(=O)CN2c1ccc(C(C)C)cc1Br
IC50 [1]: 0.7 nM

CCCCN(CC)c1cc(C)nc2c1NC(=O)CN2c1ccc(C(C)C)cc1Cl
IC50 [1]: 0.91 nM

CCCCN(CC)c1cc(C)nc(N(CC)c2ccc(C(C)C)cc2Br)n1
Ki [2]: 18 nM

CCN(c1cc(C)nc2c1NC(=O)CN2c1cc(F)c(OC)cc1Cl)C(C)C
IC50 [1]: 1.5 nM

COCCN(CCOC)c1cc(C)nc2c1NC(=O)CN2c1ccc(C(C)C)cc1Cl
IC50 [1]: 18 nM

CCCN(CCC)c1cc(C)nc2c1NC(=O)CN2c1ccc(C#N)cc1Cl
IC50 [1]: 1.2 nM

CCCCNc1cc(C)nc2c1NC(=O)CN2c1ccc(OC)cc1Cl
IC50 [1]: > 1000 nM

CCNc1cc(C)nc2c1NC(=O)CN2c1ccc(OC)cc1Cl
IC50 [1]: > 1000 nM

CCCCN(CC)c1cc(C)nc2c1NC(=O)CN2c1ccc(OC)nc1OC
inhibition [3]: 53%
T1/2 [4]: 27.6 h
inhibition [5]: 49%
Mean free plasma concentration [6]: 1.02 nM
concentration [7]: 21.7 nM
concentration [8]: 3.1 nM
Occupancy [9]: 17%
Mean free plasma concentration [10]: 0.36 nM
Occupancy [11]: 59%
Decrease in exit latency (Rattus norvegicus [12]): 14%
Decrease in exit latency (Rattus norvegicus [13]): 0%
IC50 [1]: 0.82 nM
inhibition [14]: 47%
IC50 [15]: 38.7 nM
Occupancy [16]: 23%
concentration [17]: 61.5 nM
Volume of distribution [18]: 40.6 L/kg
Decrease in exit latency (Rattus norvegicus [19]): 81%
bioavailability [20]: 24%
Clearance [21]: 27.8 mL/min/kg
Mean free plasma concentration [22]: 0.05 nM

CCCN(CC1CCC1)c1cc(C)nc2c1NC(=O)CN2c1ccc(C#N)cc1Cl
IC50 [1]: 1.8 nM

CCCCN(CC)c1cc(C)nc2c1NC(=O)CN2c1ccc(OC)cc1C
IC50 [1]: 0.92 nM

CCN(CCCC#N)c1cc(C)nc2c1NC(=O)CN2c1ccc(OC)cc1C
IC50 [1]: 92 nM

CCCCN(CC)c1cc(C)nc2c1NC(=O)CN2c1ccc(Cl)cc1C#N
IC50 [1]: 10 nM

CCCCN(CC)c1cc(C)nc2c1NC(=O)CN2c1ccc(C#N)cc1Cl
IC50 [1]: 2.2 nM
